In ChEMBL document CHEMBL1134104, “Novel alkylpolyamine analogues that possess both antitrypanosomal and antimicrosporidial activity” (Bioorg Med Chem Lett, 2001):

Tests used:
Trypanosoma brucei [1] = assay: In vitro growth inhibitory activity against Trypanosoma brucei strain LAB110; assay type: functional, organism-based
Trypanosoma brucei [2] = assay: In vitro growth inhibitory activity against Trypanosoma brucei strain K243 (As-10-3); assay type: functional, organism-based
Trypanosoma brucei [3] = assay: In vitro growth inhibitory activity against Trypanosoma brucei strain K269; assay type: functional, organism-based
Encephalitozoon cuniculi [4] = assay: In vitro growth inhibitory activity against Encephalitozoon cuniculi grown on RK-13 cells infected as a monolayer; assay type: functional, organism-based
Procedure, shortened: (§1)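 RK-13 monolayers were infected with E. cuniculi, with 50–80% of control cells infected. Compound was added to duplicate wells for 7 days, and drug-containing medium was replaced on days 3 and 6. On day 8, cells were fixed overnight, Giemsa-stained and counted by inverted microscope at 400× in five confluent fields (240 cells/field). Percentage of infected cells was compared with untreated controls. Values came from three to five growth curves.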

Trypanosoma brucei [5] = assay: In vitro growth inhibitory activity against Trypanosoma brucei strain K243; assay type: functional, organism-based
Encephalitozoon cuniculi [6] = assay: In vitro growth inhibitory activity against Encephalitozoon cuniculi grown on RK-13 cells infected as a monolayer at concentration of 100 uM; assay type: functional; procedure, shortened: as §1
Encephalitozoon cuniculi [7] = assay: In vitro growth inhibitory activity against Encephalitozoon cuniculi grown on RK-13 cells infected as a monolayer at concentration of 50 uM; assay type: functional; procedure, shortened: as §1
Encephalitozoon cuniculi [8] = assay: In vitro growth inhibitory activity against Encephalitozoon cuniculi grown on RK-13 cells infected as a monolayer at concentration of 250 uM; assay type: functional; procedure, shortened: as §1
Encephalitozoon cuniculi [9] = assay: In vitro growth inhibitory activity against Encephalitozoon cuniculi grown on RK-13 cells infected as a monolayer at concentration of 500 uM; assay type: functional; procedure, shortened: as §1

| Compound | IC50 (Trypanosoma brucei [1]) [µM] | IC50 (Trypanosoma brucei [2]) [µM] | IC50 (Trypanosoma brucei [3]) [µM] | IC50 (Encephalitozoon cuniculi [4]) [µM] | IC50 (Trypanosoma brucei [5]) [µM] | inhibition at 100 µM (Encephalitozoon cuniculi [6]) [%] | inhibition at 50 µM (Encephalitozoon cuniculi [7]) [%] | inhibition at 250 µM (Encephalitozoon cuniculi [8]) [%] | inhibition at 500 µM (Encephalitozoon cuniculi [9]) [%] |
| --- | --- | --- | --- | --- | --- | --- | --- | --- | --- |
| c1ccc(-c2ccccc2CNCCCNCCCCCCCNCCCNCc2ccccc2-c2ccccc2)cc1 | 0.24 | 0.2 | 0.75 | 0.47 | 0.19 |  |  |  |  |
| c1ccc(CNCCCNCC2CCCC(CNCCCNCc3ccccc3)C2)cc1 (centres undefined) | 4.05 | 56 | 5.1 |  | 4.15 | 86 |  |  |  |
| COc1ccccc1CNCCCNCCCCCCCNCCCNCc1ccccc1OC | 22 | 5.5 | 16.5 |  | 18.5 |  | 100 |  |  |
| N[C@@H]1C=C[C@@H](NCCCNCC2CCCC(CNCCCN[C@H]3C=C[C@H](N)C3)C2)C1 (some centres undefined) |  |  |  |  |  | 100 |  |  |  |
| CCNCCCNC1C=CC(N)CCC1 (centres undefined) | > 100 |  |  | 36 | > 100 |  |  |  |  |
| C(CNCC1CCC1)CNCC1CCCC(CNCCCNCC2CCC2)C1 (centres undefined) |  |  |  |  |  |  |  | 100 |  |
| N[C@H]1C=CC(NCCCNCC2CCCCCC2)CCC1 (some centres undefined) |  |  |  |  |  | 76 |  |  |  |
| C1CCCC(CNCCCNCC2CCCC(CNCCCNCC3CCCCCC3)C2)CC1 (centres undefined) | 3.25 | 2.15 | 1.71 |  | 14 | 100 |  |  |  |
| N[C@H]1C=CC(NCCCNCC2CC2)C1 (some centres undefined) | > 100 |  |  | 204 | > 100 |  |  |  |  |
| CCNCCCNCCCCCCCNCCCNC[C@@H](C)CC | 0.31 | 0.79 |  |  | 0.38 |  |  |  |  |
| CC[C@H](C)CNCCCNCCCCCCCNCCCN |  |  |  |  |  |  |  |  | 87 |
| CCC(C)CNCCCNCCCCCCCNCCCNCC(C)CC (centres undefined) | 0.031 | 0.165 |  |  | 0.04 |  | 47 |  |  |
| C(CNCC1CC1)CNCC1CCCC(CNCCCNCC2CC2)C1 (centres undefined) | 73 | > 100 | > 100 |  | 81.5 | 100 |  |  |  |
| CCNCCCNCC1CCCC(N)CC1 (centres undefined) | > 100 |  |  | 232 | > 100 |  |  |  |  |
| CCNCCCNCCCNCCCNCC [BIS(ETHYL)NORSPERMINE] | > 100 | > 100 | > 100 |  | > 100 |  |  |  |  |
